Experimental data as given in ChEMBL document CHEMBL1132720 (J Med Chem, 1999).
Active and inactive are the calls of the source. No cut-off for these calls is given here.

Columns and labels:
Format in all cases: functional, cell membranes
[1] = target: T1, P2Y purinoceptor 1 (Meleagris gallopavo, UniProt P49652); assay: In vitro antagonist activity at P2Y1 receptor in turkey erythrocyte membranes.
In short: (§1)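 [3H]inositol-labeled turkey erythrocyte ghosts in pH 7.0 Hepes medium with 1 μM GTPγS were incubated 5 min at 30 °C with test nucleotide plus 10 nM 2-MeSADP. Total [3H]inositol phosphates were separated by anion-exchange. Maximal inhibition is 100 minus residual stimulation at the highest concentration; n = 3 unless stated. "No effect" means none at 100 μM.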

[2] = target: P2Y purinoceptor 1 (Meleagris gallopavo) (UniProt P49652); assay: Agonist activity for stimulation of PLC at P2Y purinoceptor 1 in the turkey erythrocyte membranes.
[3] = target: P2Y purinoceptor 1 (Meleagris gallopavo) (UniProt P49652); assay: Antagonist activity for inhibition of PLC elicited by 10 nM 2-MeSADP at P2Y purinoceptor 1 in turkey erythrocyte membranes
In short: as §1, with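 “anion-exchange. […]” for “anion-exchange.”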

[4] = target: T1, P2Y purinoceptor 1; assay: Concentration at which 50% of the maximal effect (stimulation of PLC at P2Y1 receptor in the turkey erythrocyte membranes) is reached; Low potency agonist
[5] = target: P2Y purinoceptor 1 (Meleagris gallopavo) (UniProt P49652); assay: Antagonist activity for inhibition of PLC elicited by 10 nM 2-MeSADP at P2Y purinoceptor 1 in the turkey erythrocyte membranes; No effect, low potency
In short: as §1, with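 “anion-exchange. […]” for “anion-exchange.”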

[6] = target: P2Y purinoceptor 1 (Meleagris gallopavo) (UniProt P49652); assay: In vitro agonist activity at P2Y1 receptor in turkey erythrocyte membranes; No effect at 100 uM.
[7] = target: T1, P2Y purinoceptor 1; assay: Concentration at which 50% of the maximal effect (stimulation of PLC at P2Y1 receptor in the turkey erythrocyte membranes) is reached
[8] = target: P2Y purinoceptor 1 (Meleagris gallopavo) (UniProt P49652); assay: Antagonist activity for inhibition of PLC elicited by 10 nM 2-MeSADP at P2Y purinoceptor 1 in the turkey erythrocyte membranes; No effect
In short: as §1, with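 “anion-exchange. […]” for “anion-exchange.”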

T1 sequence (P49652 whole entry): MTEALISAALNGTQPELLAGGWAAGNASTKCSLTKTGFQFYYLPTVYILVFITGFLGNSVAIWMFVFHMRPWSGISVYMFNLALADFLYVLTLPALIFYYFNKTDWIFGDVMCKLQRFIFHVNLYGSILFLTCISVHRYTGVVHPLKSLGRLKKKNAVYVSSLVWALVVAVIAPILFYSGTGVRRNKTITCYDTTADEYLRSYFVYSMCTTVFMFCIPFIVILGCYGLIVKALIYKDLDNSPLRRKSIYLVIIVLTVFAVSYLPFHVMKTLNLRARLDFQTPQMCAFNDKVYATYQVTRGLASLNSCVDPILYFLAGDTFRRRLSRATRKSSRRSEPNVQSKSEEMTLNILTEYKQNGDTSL
Sequence of P2Y purinoceptor 1 (Meleagris gallopavo) (P49652 whole entry): as above

IC50 [1] [µM] | Increase [2] [%] | inhibition [3] [%] | EC50 [4] | inhibition [5] | Increase [6] | EC50 [7] [µM] | inhibition [8] | SMILES
1.85 | 4 | 96 | – | – | – | – | – | CNc1nc(N)nc2c1ncn2[C@H]1C[C@H](OP(=O)(O)O)[C@@H](COP(=O)(O)O)O1
– | 49 | – | Partial agonist | inactive | – | – | – | [N-]=[N+]=N[C@H]1[C@@H](OP(=O)(O)O)[C@H](n2cnc3c(N)ncnc32)O[C@@H]1COP(=O)(O)OP(=O)(O)OP(=O)(O)O
> 100 | – | – | – | inactive | inactive | – | – | CONc1ncnc2c1ncn2[C@H]1C[C@H](OP(=O)(O)O)[C@@H](COP(=O)(O)O)O1
1.89 | 22 | 78 | – | – | – | – | – | CSc1nc(N)c2ncn([C@H]3C[C@H](OP(=O)(O)O)[C@@H](COP(=O)(O)O)O3)c2n1
0.475 | – | 97 | – | – | inactive | – | – | C=CCSc1nc(NC)c2ncn([C@H]3C[C@H](OP(=O)(O)O)[C@@H](COP(=O)(O)O)O3)c2n1
0.206 | – | 95 | – | – | inactive | – | – | CNc1nc(Cl)nc2c1ncn2[C@H]1C[C@H](OP(=O)(O)O)[C@@H](COP(=O)(O)O)O1
0.362 | 6 | 94 | – | – | – | – | – | CNc1nc(SC)nc2c1ncn2[C@H]1C[C@H](OP(=O)(O)O)[C@@H](COP(=O)(O)O)O1
75.1 | – | 53 | – | – | inactive | – | – | Cc1nc2c(N)ncnc2n1[C@H]1C[C@H](OP(=O)(O)O)[C@@H](COP(=O)(O)O)O1
– | 53 | 46 | – | – | – | 1.71 | – | CCCSc1nc(N)c2ncn([C@H]3C[C@H](OP(=O)(O)O)[C@@H](COP(=O)(O)O)O3)c2n1
– | – | – | – | inactive | inactive | – | – | CNc1nc2c(N)ncnc2n1[C@H]1C[C@H](OP(=O)(O)O)[C@@H](COP(=O)(O)O)O1
– | 46 | – | Partial agonist | – | – | – | inactive | [N-]=[N+]=N[C@H]1[C@@H](OP(=O)(O)O)[C@H](n2cnc3c(N)ncnc32)O[C@@H]1COP(=O)(O)O
0.904 | – | 96 | – | – | inactive | – | – | CNc1ccnc2c1ncn2[C@H]1C[C@H](OP(=O)(O)O)[C@@H](COP(=O)(O)O)O1
– | – | – | – | inactive | inactive | – | – | CSc1nc2c(N)ncnc2n1[C@H]1C[C@H](OP(=O)(O)O)[C@@H](COP(=O)(O)O)O1
– | – | – | – | – | inactive | – | inactive | O=c1[nH]c(=O)n([C@H]2C[C@H](OP(=O)(O)O)[C@@H](COP(=O)(O)O)O2)cc1F
5.42 | 26 | 74 | – | – | – | 6.49 | – | CNc1nc(N)nc2c1ncn2[C@@H]1C[C@H](COP(=O)(O)O)[C@@H](OP(=O)(O)O)C1
19.6 | 22 | 78 | – | – | – | 27.7 | – | Nc1ncnc2c1ncn2[C@H]1C[C@H](OP(=O)(O)O)[C@@H](COCP(=O)(O)O)O1
4.59 | 16 | 84 | – | – | – | 1.98 | – | CCSc1nc(N)c2ncn([C@H]3C[C@H](OP(=O)(O)O)[C@@H](COP(=O)(O)O)O3)c2n1
– | – | – | – | – | inactive | – | inactive | Nc1ccn([C@H]2C[C@H](OP(=O)(O)O)[C@@H](COP(=O)(O)O)O2)c(=O)n1

IC50 [1] [µM] | Increase [2] [%] | inhibition [3] [%] | EC50 [4] | inhibition [5] | Increase [6] | EC50 [7] [µM] | inhibition [8] | SMILES
3.37 | – | 100 | – | – | inactive | – | – | CCCCCCSc1nc(NC)c2ncn([C@H]3C[C@H](OP(=O)(O)O)[C@@H](COP(=O)(O)O)O3)c2n1
– | – | – | – | – | inactive | – | inactive | Cc1cn([C@H]2C[C@H](OP(=O)(O)O)[C@@H](COP(=O)(O)O)O2)c(=O)[nH]c1=O
14.9 | – | 93 | – | – | inactive | – | – | Nc1nc2c(ncn2[C@H]2C[C@H](OP(=O)(O)O)[C@@H](COP(=O)(O)O)O2)c(=O)[nH]1
– | 12 | 87 | – | – | – | – | – | Nc1ncnc2c1ncn2[C@H]1C[C@H](OP(=O)(O)O)[C@@H](COP(=O)(O)O)O1
– | – | – | – | – | inactive | – | inactive | O=c1ccn([C@H]2C[C@H](OP(=O)(O)O)[C@@H](COP(=O)(O)O)O2)c(=O)[nH]1
0.158 | 14 | 87 | – | – | – | 0.02 | – | CNc1ncnc2c1ncn2[C@H]1C[C@@H]2OP(=O)(O)OP(=O)(O)OP(=O)(O)OP(=O)(O)OC[C@H]2O1
– | – | – | – | – | inactive | – | inactive | COc1nc2c(N)ncnc2n1[C@H]1C[C@H](OP(=O)(O)O)[C@@H](COP(=O)(O)O)O1
– | 19 | 80 | – | – | – | – | – | Nc1nc(Cl)nc2c1ncn2[C@H]1C[C@H](OP(=O)(O)O)[C@@H](COP(=O)(O)O)O1
30.7 | – | 59 | – | – | inactive | – | – | C=Cc1nc2c(N)ncnc2n1[C@H]1C[C@H](OP(=O)(O)O)[C@@H](COP(=O)(O)O)O1
0.98 | – | 94 | – | – | inactive | – | – | CCSc1nc(NC)c2ncn([C@H]3C[C@H](OP(=O)(O)O)[C@@H](COP(=O)(O)O)O3)c2n1
0.449 | 7 | 94 | – | – | – | – | – | CCCSc1nc(NC)c2ncn([C@H]3C[C@H](OP(=O)(O)O)[C@@H](COP(=O)(O)O)O3)c2n1
2.53 | 27 | 73 | – | – | – | 7.21 | – | Nc1ncnc2c1ncn2[C@@H]1C[C@H](COP(=O)(O)O)[C@@H](OP(=O)(O)O)C1
– | – | – | – | – | inactive | – | inactive | COP(=O)(O)OC[C@H]1O[C@@H](n2cnc3c(N)ncnc32)C[C@@H]1OP(=O)(O)OC
14.9 | 44 | 56 | – | – | – | 2.34 | – | Nc1ncnc2c1ncn2[C@@H]1O[C@H](COP(=O)(O)O)[C@@H](OP(=O)(O)O)[C@H]1O
0.891 | 13 | 87 | – | – | – | 4.44 | – | CNc1nc(I)nc2c1ncn2[C@H]1C[C@H](OP(=O)(O)O)[C@@H](COP(=O)(O)O)O1
– | 56 | 38 | – | – | – | 12.2 | – | Nc1ncnc2c1ncn2[C@H]1C[C@H](OP(=O)(O)O)[C@@H](COP(=O)(O)O)S1
– | – | – | – | – | inactive | – | inactive | Nc1ncnc2c1ncn2[C@H]1C[C@H](O)[C@@H](COP(=O)(O)O)[S+]1[O-] (stereo partly specified)
– | – | – | – | inactive | inactive | – | – | CNc1ncnc2c1ncn2[C@H]1C[C@@H]2OP(=O)(O)OP(=O)(O)OC[C@H]2O1

SMILES | IC50 [1] [µM] | Increase [2] [%] | inhibition [3] [%] | EC50 [4] | inhibition [5] | Increase [6] | EC50 [7] [µM] | inhibition [8]
Nc1ncnc2c1ncn2[C@@H]1CO[C@H](COP(=O)(O)O)[C@@H](OP(=O)(O)O)C1 | – | 100 | – | – | – | – | 2.99 | inactive
